Measured values pooled from the literature.
Each line is one published result; the experiments were not run side by side.
Target: Ephrin type-A receptor 1 (EPHA1, Homo sapiens, UniProt P21709)
One construct used (P21709 26-976): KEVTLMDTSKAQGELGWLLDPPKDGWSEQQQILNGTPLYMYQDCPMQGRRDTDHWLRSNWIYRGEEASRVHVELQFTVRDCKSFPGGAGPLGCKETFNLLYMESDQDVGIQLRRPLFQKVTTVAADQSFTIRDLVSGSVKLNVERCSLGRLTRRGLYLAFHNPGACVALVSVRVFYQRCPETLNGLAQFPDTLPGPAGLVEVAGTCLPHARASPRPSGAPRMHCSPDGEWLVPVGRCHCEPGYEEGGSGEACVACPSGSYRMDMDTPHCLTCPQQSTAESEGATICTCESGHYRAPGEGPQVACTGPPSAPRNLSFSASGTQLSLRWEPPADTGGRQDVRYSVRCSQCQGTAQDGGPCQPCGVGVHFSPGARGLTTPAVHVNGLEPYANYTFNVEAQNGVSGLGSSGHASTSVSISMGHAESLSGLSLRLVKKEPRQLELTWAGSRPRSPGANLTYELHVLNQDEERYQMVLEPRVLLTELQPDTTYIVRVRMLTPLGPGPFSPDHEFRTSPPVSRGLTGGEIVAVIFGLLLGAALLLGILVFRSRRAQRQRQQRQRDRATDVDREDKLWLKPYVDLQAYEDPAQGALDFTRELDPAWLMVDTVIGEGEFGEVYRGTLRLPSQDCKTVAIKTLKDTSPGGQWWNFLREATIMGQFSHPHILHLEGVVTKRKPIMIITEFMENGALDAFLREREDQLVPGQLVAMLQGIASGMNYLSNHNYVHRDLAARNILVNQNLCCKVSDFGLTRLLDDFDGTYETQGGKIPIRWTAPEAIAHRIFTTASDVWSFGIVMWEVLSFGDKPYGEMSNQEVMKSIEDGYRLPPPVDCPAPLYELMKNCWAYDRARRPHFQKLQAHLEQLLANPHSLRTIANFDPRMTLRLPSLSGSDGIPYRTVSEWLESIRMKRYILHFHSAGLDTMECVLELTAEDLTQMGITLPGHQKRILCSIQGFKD

Compound | test | conditions | measurement | value
Cn1cc(-c2cccc(N3CCc4c(sc5c4CC(C)(C)C5)C3=O)c2CO)cc(Nc2ccncn2)c1=O | enzyme activity, inhibitor | 1 µM | inhibition | 3%
COc1ncccc1-c1cnn2ccc(N3CCN(C(=O)OC(C)C)CC3)nc12 | binding, competition with immobilised ligand | 1 µM | remaining binding | 84%
Cn1cncc1[C@@](O)(COc1ccc(C#N)cc1-c1ccc(OC(F)(F)F)cc1)c1ccc(C#N)cc1 | cell-free assay, competition with immobilised ligand | 1 µM | remaining binding | 93%
Cn1cc(-c2cc(F)cc(N3CCn4c(cc5c4CCCC5)C3=O)c2CO)cc(Nc2ccc(N3CCN(C4COC4)CC3)cn2)c1=O | enzyme activity, inhibitor | 0.1 µM | inhibition | 19%
O=c1[nH]c2ccccc2n1C1CCN(Cc2ccc(-c3[nH]c4cc5ncnc5cc4nc3-c3ccccc3)cc2)CC1 | cell-free assay | 0.5 µM | remaining signal | 84.4%
Cc1nn(C)cc1-c1nc2c(N3CCN(Cc4ccc(Cl)cc4)CC3)c(Cl)cnc2[nH]1 | binding, competition with immobilised ligand | 1 µM | remaining binding | 90%
Nc1ncc(-c2nc(N3CCOCC3)nc(N3CCOCC3)n2)c(C(F)F)n1 | cell-free assay, competition with immobilised ligand | 10 µM | remaining binding | 68%
CC(C)(C)c1cc(C=C(C#N)C#N)cc(Br)c1O | enzyme activity, inhibitor | 0.5 µM | remaining activity | 85.1%
COc1cc(Nc2ncc(F)c(Nc3ccc4c(n3)NC(=O)C(C)(C)O4)n2)cc(OC)c1OC | binding, competition with immobilised ligand | 10 µM | inhibition | 98%
